Columns and labels:
[1] = target: Integrin alpha-IIb/beta-3 (Homo sapiens, UniProt P05106+P08514); assay: Displacement of biotinylated fibrinogen from human glycoprotein 2b/3a receptor after 2 hrs by chemiluminescence assay; format: protein-complex assay
Outline: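 Solid-phase competitive binding: purified human GPIIb/IIIa coated overnight at 4 °C in Tris buffer pH 7.4 with 1 mM Ca2+, Mg2+, Mn2+; blocked with 1% BSA. Serially diluted inhibitor plus biotinylated human fibrinogen, 2 h rt; peroxidase anti-biotin antibody 1 h, chemiluminescent read.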

Trypsin = Trypsin (Homo sapiens, UniProt P07477+P07478+P35030); assay: Inhibition of trypsin (unknown origin) using S-2222 as substrate incubated for 15 mins prior to substrate addition measured every 10 secs by spectrophotometric analysis; format: protein assay
Outline: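 Trypsin at 0.5 nkat/mL final with S-2222 at 50 and 100 µM final. Inhibitor 0.5–100 µM, diluted from 10 mM DMSO stocks, preincubated 15 min at 25 °C with enzyme in HBSA buffer before substrate; absorbance at 405 nm every 10 s. Triplicate at three inhibitor and two substrate levels; Ki from initial rates (Cheng–Prusoff), averaged.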

Prothrombin = Prothrombin (Homo sapiens, UniProt P00734); assay: Inhibition of thrombin (unknown origin) using S-2238 as substrate incubated for 15 mins prior to substrate addition measured every 10 secs by spectrophotometric analysis
Coagulation factor X = Coagulation factor X (Homo sapiens, UniProt P00742); assay: Inhibition of F10a (unknown origin) using S-2222 as substrate incubated for 15 mins prior to substrate addition measured every 10 secs by spectrophotometric analysis
Chain of Coagulation factor X (P00742 41-179 limits assumed): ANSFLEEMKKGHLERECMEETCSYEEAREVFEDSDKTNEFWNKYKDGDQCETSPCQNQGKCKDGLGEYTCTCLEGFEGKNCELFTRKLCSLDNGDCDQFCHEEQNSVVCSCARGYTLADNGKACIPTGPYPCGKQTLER
Chain of Coagulation factor X (P00742 235-488 limits assumed): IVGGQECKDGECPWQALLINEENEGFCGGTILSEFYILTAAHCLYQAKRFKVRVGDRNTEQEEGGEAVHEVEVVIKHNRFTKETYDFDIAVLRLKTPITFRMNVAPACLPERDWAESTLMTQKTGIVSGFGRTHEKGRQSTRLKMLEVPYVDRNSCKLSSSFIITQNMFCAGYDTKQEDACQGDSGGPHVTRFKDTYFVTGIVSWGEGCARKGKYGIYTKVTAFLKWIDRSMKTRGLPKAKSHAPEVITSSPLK
Outline: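 Inhibitor 0.5–100 µM (from 10 mM DMSO stocks) preincubated with enzyme in HBSA buffer 15 min, 25 °C; A405 read every 10 s. Triplicate, three inhibitor × two substrate concentrations; Ki from initial linear rates via Cheng–Prusoff, averaged.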

Chain of Integrin alpha-IIb/beta-3 (P05106 27-788 limits assumed): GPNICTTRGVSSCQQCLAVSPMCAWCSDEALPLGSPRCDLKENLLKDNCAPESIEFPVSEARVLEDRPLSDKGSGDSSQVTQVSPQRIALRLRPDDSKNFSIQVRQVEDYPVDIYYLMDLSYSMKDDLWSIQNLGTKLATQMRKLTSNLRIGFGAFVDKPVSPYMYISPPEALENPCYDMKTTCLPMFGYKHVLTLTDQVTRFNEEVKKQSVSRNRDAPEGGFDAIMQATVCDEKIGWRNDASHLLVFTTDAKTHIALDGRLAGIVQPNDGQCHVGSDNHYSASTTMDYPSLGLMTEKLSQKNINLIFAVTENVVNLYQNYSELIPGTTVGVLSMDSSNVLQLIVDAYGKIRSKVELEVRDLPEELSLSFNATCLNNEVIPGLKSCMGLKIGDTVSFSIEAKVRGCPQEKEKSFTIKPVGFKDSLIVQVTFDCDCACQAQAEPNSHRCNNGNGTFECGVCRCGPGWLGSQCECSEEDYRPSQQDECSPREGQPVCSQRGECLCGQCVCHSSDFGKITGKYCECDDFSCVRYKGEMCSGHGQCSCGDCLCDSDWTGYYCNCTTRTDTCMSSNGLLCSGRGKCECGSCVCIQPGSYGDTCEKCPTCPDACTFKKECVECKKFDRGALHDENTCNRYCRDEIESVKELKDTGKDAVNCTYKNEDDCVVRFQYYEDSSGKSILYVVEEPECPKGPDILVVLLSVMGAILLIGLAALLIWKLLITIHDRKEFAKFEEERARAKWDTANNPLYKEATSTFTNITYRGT
Chain of Integrin alpha-IIb/beta-3 (P08514 32-887 limits assumed): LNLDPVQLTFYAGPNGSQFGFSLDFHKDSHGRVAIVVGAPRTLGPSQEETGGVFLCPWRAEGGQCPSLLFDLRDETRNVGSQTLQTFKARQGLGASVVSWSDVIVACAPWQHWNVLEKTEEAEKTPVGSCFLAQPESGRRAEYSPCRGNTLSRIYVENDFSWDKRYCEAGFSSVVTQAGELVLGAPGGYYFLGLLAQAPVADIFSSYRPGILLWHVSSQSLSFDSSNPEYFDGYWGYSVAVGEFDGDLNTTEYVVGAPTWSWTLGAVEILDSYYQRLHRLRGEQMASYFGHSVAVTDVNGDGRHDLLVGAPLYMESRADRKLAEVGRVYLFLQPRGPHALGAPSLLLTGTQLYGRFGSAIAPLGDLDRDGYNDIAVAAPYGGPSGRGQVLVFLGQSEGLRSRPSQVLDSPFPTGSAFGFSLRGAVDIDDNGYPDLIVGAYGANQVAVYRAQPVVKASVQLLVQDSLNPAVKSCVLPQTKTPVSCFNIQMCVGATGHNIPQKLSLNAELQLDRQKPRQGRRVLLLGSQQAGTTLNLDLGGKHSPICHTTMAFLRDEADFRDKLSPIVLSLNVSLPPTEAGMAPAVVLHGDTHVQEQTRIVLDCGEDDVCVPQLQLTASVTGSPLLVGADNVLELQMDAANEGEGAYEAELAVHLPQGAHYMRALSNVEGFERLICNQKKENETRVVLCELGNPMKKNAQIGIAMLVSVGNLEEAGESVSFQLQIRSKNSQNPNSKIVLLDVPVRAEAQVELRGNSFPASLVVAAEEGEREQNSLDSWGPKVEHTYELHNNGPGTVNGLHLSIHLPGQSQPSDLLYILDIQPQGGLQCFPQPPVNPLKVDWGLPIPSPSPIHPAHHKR
Chain of Integrin alpha-IIb/beta-3 (P08514 891-1039 limits assumed): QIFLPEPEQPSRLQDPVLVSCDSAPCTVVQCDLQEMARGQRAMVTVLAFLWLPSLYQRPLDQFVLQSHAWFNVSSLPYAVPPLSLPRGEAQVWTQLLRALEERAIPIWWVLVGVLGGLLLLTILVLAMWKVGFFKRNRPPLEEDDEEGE

Structure (SMILES)	IC50 [1] [µM]	Ki (Trypsin) [µM]	Ki (Prothrombin) [µM]	Ki (Coagulation factor X) [µM]
CC(=O)O.N=C(N)c1ccc(C(=O)NC[C@@H]2CN(c3ccc(N4CCC(C(=O)O)CC4)cc3)C(=O)O2)cc1	4.7	3.79	> 100	62.9
CCOC(=O)C1CCN(c2ccc(N3C[C@H](CNC(=O)c4ccc(Cl)c(N)c4)OC3=O)cc2)CC1	> 300	> 100	> 100	10.8
CC(=O)O.N=C(N)c1ccc(CNC[C@H]2CN(c3ccc(N4CCC(C(=O)O)CC4)cc3)C(=O)O2)cc1	2.2	17.8	53	54.1
Nc1ncc(C(=O)NC[C@@H]2CN(c3ccc(N4CCC(C(=O)O)CC4)cc3)C(=O)O2)s1.O=C(O)C(F)(F)F	16.8	> 100	> 100	88.2
O=C(O)C1CCN(c2ccc(N3C[C@H](CNCc4ccc(-c5noc(=O)[nH]5)cc4)OC3=O)cc2)CC1	0.89	> 100	> 100	> 100
CCOC(=O)C1CCN(c2ccc(N3C[C@@H](CNC(=O)c4ccc(Cl)c(N)c4)OC3=O)cc2)CC1	> 300	> 100	> 100	82.3
O=C(NC[C@H]1CN(c2ccc(N3CCC(C(=O)O)CC3)cc2)C(=O)O1)c1ccc(Cl)c(-c2noc(=O)[nH]2)c1	15.3	> 100	> 100	89.7
CC(=O)O.N=C(N)c1ccc(C(=O)NC[C@H]2CN(c3ccc(N4CCC(C(=O)O)CC4)cc3)C(=O)O2)cc1	12	8.95	> 100	43
CC(=O)O.CCOC(=O)C1CCN(c2ccc(N3C[C@@H](CNCc4ccc(C(=N)N)cc4)OC3=O)cc2)CC1	35	6.59	> 100	25.6
Nc1cc(C(=O)NC[C@H]2CN(c3ccc(N4CCC(C(=O)O)CC4)cc3)C(=O)O2)ccc1Cl	25.8	> 100	> 100	37
O=C(NC[C@H]1CN(c2ccc(N3CCC(C(=O)O)CC3)cc2)C(=O)O1)c1ccc(-c2noc(=O)[nH]2)cc1	16	> 100	> 100	> 100
CCOC(=O)C1(C)CCCN(c2ccc(N3C[C@H](CNC(=O)c4cnc(N)s4)OC3=O)cc2)C1=O.O=C(O)C(F)(F)F (stereo partly specified)	> 300	> 100	> 100	55.6
CCOC(=O)C1CCCN(c2ccc(N3C[C@H](CNC(=O)c4cnc(N)s4)OC3=O)cc2)C1.O=C(O)C(F)(F)F (stereo partly specified)	> 300	> 100	> 100	49.3
O=C(NC[C@H]1CN(c2ccc(N3CCC(C(=O)O)CC3)cc2)C(=O)O1)c1ccc(Cl)s1	> 300			
CC1(C(=O)O)CCCN(c2ccc(N3C[C@H](CNC(=O)c4cnc(N)s4)OC3=O)cc2)C1=O.O=C(O)C(F)(F)F (stereo partly specified)	> 300	> 100	> 100	11.2
Nc1ncc(C(=O)NC[C@H]2CN(c3ccc(N4CCCC(C(=O)O)C4)cc3)C(=O)O2)s1.O=C(O)C(F)(F)F (stereo partly specified)	> 300	> 100	> 100	47.5
O=C(O)C1CCN(c2ccc(N3C[C@@H](CNCc4ccc(-c5noc(=O)[nH]5)cc4)OC3=O)cc2)CC1	0.26	> 100	> 100	94.8
CCOC(=O)C1CCN(c2ccc(N3C[C@H](CNC(=O)c4cnc(N)s4)OC3=O)cc2)C(=O)C1.O=C(O)C(F)(F)F (stereo partly specified)	> 300	> 100	> 100	38.2
O=C(NC[C@@H]1CN(c2ccc(N3CCC(C(=O)O)CC3)cc2)C(=O)O1)c1ccc(Cl)s1	> 300			
CCOC(=O)C1CCCCN1c1ccc(N2C[C@H](CNC(=O)c3cnc(N)s3)OC2=O)cc1.O=C(O)C(F)(F)F (stereo partly specified)	> 300	> 100	> 100	28.7
CC(=O)O.CCOC(=O)C1CCN(c2ccc(N3C[C@H](CNC(=O)c4ccc(C(=N)N)cc4)OC3=O)cc2)CC1	14	5.65	> 100	> 100
Nc1ncc(C(=O)NC[C@H]2CN(c3ccc(N4CCC(C(=O)O)CC4)cc3)C(=O)O2)s1.O=C(O)C(F)(F)F	78.4	> 100	> 100	48.8
CC(=O)O.CCOC(=O)C1CCN(c2ccc(N3C[C@@H](CNC(=O)c4ccc(C(=N)N)cc4)OC3=O)cc2)CC1	96	3.06	> 100	> 100
O=C(NC[C@@H]1CN(c2ccc(N3CCC(C(=O)O)CC3)cc2)C(=O)O1)c1ccc(-c2noc(=O)[nH]2)cc1	0.87	> 100	> 100	> 100
Nc1cc(C(=O)NC[C@@H]2CN(c3ccc(N4CCC(C(=O)O)CC4)cc3)C(=O)O2)ccc1Cl	12.8	> 100	> 100	57.7
CCOC(=O)C1CCN(c2ccc(N3C[C@H](CNC(=O)c4cnc(N)s4)OC3=O)cc2)CC1.O=C(O)C(F)(F)F	> 300	> 100	> 100	54.4
CC(=O)O.CCOC(=O)C1CCN(c2ccc(N3C[C@H](CNCc4ccc(C(=N)N)cc4)OC3=O)cc2)CC1	55	2.17	> 100	34.3
CCOC(=O)C1CCN(c2ccc(N3C[C@@H](CNC(=O)c4cnc(N)s4)OC3=O)cc2)CC1.O=C(O)C(F)(F)F	> 300	> 100	> 100	111

Reference: ChEMBL document CHEMBL2390916, “Low molecular weight dual inhibitors of factor Xa and fibrinogen binding to GPIIb/IIIa with highly overlapped pharmacophores” (Eur J Med Chem, 2013)
